Data set [1] in a line: Binding affinity to SRPK2 in Plasmodium falciparum 3D7 blood stage extract incubated for 1 hr in presence of ATP-competitive kinase inhibitor by kinobeads based pull down assay. As to conditions: read-out: Kd(app). The procedure, abridged:
(§1)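 The free compound competed over six concentrations from 0.08 to 20 μM. Proteins were digested by a modified SP3 protocol, labelled with TMT 10-plex and quantified by LC-MS/MS. Apparent Kd was derived from IC50 corrected for bead depletion. Two independent experiments were run.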

Data set [2] deals with Plasmodium falciparum. Nature of the data set: Antiplasmodial activity against […] of Plasmodium falciparum NF54 assessed as reduction in female gametocytes activation preincubated for 48 hrs followed by gametocytes activation and measured after 24 hrs by fluorescence based automated inverted microscopic analysis. The format is functional, organism-based. The procedure, abridged:
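NF54 gametocytes were activated by lowered temperature plus ookinete medium with xanthurenic acid and anti-Pfs25-Cy3 antibody (1/2000 final dilution). Cultures were then kept at 26 °C for 24 h in the dark. Activated females were counted by Cy3 anti-Pfs25 fluorescence, with events gated on size, roundness and fluorescence intensity.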

Data set [3] addresses Voltage-gated potassium channel, IKs; KCNQ1(Kv7.1)/KCNE1(MinK) (Homo sapiens, UniProt P15382+P51787). The data set can be described thus: Inhibition of human KCNQ1/KCNE1.
Data set [4] in a line: Clearance in mouse liver microsomes at 0.5 uM measured up to 45 mins in presence of NADPH by HPLC-MS/MS analysis. The data set is classed as ADME, Microsome.
Data set [5] has as its system Plasmodium falciparum. Nature of the data set: Antiplasmodial activity against […] of Plasmodium falciparum NF54 assessed as reduction in male gametocytes activation preincubated for 48 hrs followed by gametocytes activation and measured after 24 hrs by fluorescence based automated inverted microscopic analysis. The data set is classed as functional, organism-based. The procedure, abridged: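 Gametocyte activation was triggered by reduced temperature and ookinete medium containing xanthurenic acid. Male exflagellation centres were detected from a 10-frame video, scoring pixel changes caused by flagellar movement shifting surrounding cells.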

For data set [6], the target named is T1, Aryl hydrocarbon receptor (Homo sapiens, UniProt P35869).
T1 sequence (P35869 whole entry): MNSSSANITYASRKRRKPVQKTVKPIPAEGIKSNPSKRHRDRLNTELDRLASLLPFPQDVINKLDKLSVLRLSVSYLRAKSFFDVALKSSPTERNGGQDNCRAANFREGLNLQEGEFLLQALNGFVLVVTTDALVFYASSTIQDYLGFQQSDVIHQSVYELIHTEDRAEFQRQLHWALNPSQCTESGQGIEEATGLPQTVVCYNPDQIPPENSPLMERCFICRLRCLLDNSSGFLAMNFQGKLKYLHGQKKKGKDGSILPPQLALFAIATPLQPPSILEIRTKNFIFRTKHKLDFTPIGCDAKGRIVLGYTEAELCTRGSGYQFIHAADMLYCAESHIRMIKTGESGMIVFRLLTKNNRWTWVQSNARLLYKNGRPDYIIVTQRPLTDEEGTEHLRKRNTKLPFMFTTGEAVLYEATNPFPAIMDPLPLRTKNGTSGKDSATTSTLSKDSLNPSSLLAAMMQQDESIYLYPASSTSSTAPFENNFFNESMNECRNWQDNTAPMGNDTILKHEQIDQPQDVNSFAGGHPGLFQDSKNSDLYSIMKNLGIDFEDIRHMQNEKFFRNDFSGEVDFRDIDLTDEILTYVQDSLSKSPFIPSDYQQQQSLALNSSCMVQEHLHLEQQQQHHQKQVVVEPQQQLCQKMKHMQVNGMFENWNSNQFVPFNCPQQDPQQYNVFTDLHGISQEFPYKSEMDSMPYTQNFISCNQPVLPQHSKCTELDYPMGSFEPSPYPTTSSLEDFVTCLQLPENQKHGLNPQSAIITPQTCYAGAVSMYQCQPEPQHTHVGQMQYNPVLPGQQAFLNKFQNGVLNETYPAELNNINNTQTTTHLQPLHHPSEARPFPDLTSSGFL
Nature of the data set: Agonist activity at human aryl hydrocarbon receptor.

For data set [7], the target named is T2, Nuclear receptor subfamily 1 group I member 2 (Homo sapiens, UniProt O75469).
T2 sequence (O75469 whole entry): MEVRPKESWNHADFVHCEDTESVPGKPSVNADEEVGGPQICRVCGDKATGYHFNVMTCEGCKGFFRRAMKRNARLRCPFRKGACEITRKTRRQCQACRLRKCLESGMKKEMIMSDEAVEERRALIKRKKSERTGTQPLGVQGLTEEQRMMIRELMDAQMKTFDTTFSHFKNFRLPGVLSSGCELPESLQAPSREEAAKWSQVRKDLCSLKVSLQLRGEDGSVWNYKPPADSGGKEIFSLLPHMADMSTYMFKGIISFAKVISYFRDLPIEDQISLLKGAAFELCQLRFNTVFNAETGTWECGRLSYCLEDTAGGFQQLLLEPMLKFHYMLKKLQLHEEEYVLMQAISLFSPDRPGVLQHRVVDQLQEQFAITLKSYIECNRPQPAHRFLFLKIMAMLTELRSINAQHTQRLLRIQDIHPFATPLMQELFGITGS
The data set can be described thus: Agonist activity at human PXR.

Data set [8] addresses Voltage-dependent L-type calcium channel subunit alpha-1C (Homo sapiens, UniProt Q13936). Nature of the data set: Inhibition of human L-type CaV1.2.
Data set [9] can be described thus: Binding affinity to zinc finger (CCCH type) protein in Plasmodium falciparum 3D7 blood stage extract incubated for 1 hr in presence of ATP-competitive kinase inhibitor by kinobeads based pull down assay. The conditions noted are these: read-out: Kd(app).
Data set [10] has as its system Plasmodium falciparum. Nature of the data set: Antiplasmodial activity against Plasmodium falciparum 3D7A harboring with PKG T618Q mutant asexual erythrocytic stage assessed as reduction in [3H]hypoxanthine incorporation preincubated for 48 hrs followed by [3H]hypoxanthine addition and measured after 24 hrs by microbeta scintillation counting method. The format is functional, organism-based.

Data set [11] can be described thus: Clearance in human liver microsomes at 0.5 uM measured up to 45 mins in presence of NADPH by HPLC-MS/MS analysis. The data set is classed as ADME, Microsome. A general note: Liver microsomes are vesicles of endoplasmic reticulum, rich in cytochrome P450 enzymes.
The target of data set [12] is T3, Amine oxidase [flavin-containing] A (Homo sapiens, UniProt P21397).
T3 sequence (P21397 whole entry): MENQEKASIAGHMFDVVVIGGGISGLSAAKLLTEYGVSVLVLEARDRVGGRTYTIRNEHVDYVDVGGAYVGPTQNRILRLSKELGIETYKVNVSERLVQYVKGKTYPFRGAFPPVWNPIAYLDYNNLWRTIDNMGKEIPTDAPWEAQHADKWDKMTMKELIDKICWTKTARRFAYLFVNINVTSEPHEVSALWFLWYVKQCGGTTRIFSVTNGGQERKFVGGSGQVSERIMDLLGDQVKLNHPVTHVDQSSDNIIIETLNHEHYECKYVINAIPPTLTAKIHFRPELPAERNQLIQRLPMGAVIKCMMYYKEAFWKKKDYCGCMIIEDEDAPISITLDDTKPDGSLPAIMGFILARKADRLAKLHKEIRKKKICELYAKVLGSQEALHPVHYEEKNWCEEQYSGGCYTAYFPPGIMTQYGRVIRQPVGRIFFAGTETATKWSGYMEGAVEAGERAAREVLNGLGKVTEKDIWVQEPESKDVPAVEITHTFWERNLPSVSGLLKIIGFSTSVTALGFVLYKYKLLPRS
Nature of the data set: Inhibition of human MAO-A.

The nature of data set [13]: Binding affinity to GSK3 in Plasmodium falciparum 3D7 blood stage extract incubated for 1 hr in presence of ATP-competitive kinase inhibitor by kinobeads based pull down assay. As to conditions: read-out: Kd(app). The procedure, abridged: as §1

Consider 1 molecule from ChEMBL document CHEMBL4414601 (J Med Chem, 2019).

The term EC50 denotes the concentration giving half of the maximal effect. A word on the IC50: it is the concentration at which inhibition is half-maximal.

Sequence of Voltage-dependent L-type calcium channel subunit alpha-1C (Q13936 whole entry): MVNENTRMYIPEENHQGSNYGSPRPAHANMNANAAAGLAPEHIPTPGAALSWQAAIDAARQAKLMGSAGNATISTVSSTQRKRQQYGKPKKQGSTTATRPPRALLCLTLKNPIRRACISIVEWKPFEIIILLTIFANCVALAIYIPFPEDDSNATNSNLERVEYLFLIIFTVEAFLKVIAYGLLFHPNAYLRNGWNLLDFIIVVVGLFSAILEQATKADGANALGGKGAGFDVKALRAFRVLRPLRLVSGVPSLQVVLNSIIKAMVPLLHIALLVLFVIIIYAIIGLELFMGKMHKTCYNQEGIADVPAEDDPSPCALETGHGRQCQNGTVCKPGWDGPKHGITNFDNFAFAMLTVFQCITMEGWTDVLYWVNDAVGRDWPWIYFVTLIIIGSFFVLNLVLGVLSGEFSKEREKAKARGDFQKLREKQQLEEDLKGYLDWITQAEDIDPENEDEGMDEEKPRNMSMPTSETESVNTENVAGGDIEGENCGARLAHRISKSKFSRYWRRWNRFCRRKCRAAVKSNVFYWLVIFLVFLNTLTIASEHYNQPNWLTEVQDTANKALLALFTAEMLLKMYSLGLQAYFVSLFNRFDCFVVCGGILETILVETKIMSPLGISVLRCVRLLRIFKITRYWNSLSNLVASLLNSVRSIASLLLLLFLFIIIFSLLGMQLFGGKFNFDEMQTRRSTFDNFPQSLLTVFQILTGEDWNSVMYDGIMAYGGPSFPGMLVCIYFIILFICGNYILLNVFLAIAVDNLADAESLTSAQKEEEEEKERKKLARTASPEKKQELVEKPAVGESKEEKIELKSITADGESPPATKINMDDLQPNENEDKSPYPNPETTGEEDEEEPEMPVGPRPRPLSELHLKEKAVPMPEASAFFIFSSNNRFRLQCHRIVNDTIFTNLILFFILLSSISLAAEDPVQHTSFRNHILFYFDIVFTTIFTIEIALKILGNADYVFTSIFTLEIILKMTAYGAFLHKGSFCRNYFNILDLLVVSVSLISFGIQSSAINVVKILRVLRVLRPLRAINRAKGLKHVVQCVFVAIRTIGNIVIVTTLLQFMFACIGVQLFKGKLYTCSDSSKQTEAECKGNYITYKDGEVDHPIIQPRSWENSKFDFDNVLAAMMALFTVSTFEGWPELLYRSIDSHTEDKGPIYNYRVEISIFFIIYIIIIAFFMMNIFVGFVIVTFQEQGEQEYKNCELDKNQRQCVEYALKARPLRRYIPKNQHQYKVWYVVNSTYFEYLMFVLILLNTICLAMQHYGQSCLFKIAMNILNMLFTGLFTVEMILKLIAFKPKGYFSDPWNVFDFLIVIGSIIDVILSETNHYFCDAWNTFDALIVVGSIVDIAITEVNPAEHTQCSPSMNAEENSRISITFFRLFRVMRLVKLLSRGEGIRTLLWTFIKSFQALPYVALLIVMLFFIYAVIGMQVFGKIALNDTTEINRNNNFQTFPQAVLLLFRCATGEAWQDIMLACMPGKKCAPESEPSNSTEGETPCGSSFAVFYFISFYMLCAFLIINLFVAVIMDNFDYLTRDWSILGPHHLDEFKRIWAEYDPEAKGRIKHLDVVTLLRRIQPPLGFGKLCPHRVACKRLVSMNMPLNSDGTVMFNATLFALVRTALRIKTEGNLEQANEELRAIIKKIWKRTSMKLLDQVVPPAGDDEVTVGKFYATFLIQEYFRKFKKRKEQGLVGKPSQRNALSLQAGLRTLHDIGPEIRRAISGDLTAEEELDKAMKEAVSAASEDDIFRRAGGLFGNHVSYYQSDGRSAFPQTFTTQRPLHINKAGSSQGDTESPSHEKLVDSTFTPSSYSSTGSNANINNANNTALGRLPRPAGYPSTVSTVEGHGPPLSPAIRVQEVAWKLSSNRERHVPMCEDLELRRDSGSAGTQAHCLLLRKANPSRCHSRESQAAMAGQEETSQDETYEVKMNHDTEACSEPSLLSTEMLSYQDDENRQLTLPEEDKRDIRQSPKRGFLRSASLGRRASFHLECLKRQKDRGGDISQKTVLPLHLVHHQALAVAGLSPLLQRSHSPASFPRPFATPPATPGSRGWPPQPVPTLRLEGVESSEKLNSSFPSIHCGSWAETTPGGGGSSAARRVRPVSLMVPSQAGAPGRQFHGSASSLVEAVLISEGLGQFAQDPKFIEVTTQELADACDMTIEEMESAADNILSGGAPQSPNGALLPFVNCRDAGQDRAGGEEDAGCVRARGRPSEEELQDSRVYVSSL
Sequence of Voltage-gated potassium channel, IKs; KCNQ1(Kv7.1)/KCNE1(MinK) (P51787 whole entry): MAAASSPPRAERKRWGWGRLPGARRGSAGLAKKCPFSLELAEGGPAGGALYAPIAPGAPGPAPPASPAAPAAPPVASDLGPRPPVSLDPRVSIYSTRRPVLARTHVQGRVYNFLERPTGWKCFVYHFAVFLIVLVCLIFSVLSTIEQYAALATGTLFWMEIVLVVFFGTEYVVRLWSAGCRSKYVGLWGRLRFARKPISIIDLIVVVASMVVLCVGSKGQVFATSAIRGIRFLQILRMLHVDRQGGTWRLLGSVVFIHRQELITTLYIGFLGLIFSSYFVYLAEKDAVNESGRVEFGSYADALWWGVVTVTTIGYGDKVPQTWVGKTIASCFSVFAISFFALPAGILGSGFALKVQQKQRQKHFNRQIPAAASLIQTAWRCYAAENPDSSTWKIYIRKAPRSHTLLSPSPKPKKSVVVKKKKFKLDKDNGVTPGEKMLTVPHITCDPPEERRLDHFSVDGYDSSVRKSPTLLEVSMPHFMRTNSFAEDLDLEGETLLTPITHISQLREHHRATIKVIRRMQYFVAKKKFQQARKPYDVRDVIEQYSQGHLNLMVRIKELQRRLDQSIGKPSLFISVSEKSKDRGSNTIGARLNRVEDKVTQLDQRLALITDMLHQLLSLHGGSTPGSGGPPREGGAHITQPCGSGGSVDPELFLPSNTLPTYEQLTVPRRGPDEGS

On to `Cc1cc(Nc2nccc(-c3sc(C4CCNCC4)nc3-c3ccc(F)cc3)n2)ccn1`, for which the Kd was found to be 190 nM in [1], 3900 nM in [9] and 90 nM in [13]. Also, the half-maximal effective concentration (EC50) in the data set on Plasmodium falciparum [2] was 400 nM; with Plasmodium falciparum [5], 300 nM; in [6], above 50000 nM; in data set [7] it was above 50000 nM; in the data set on Plasmodium falciparum [10] it was 150 nM. Moreover, the IC50 in data set [3] is above 25000 nM; in [8], above 30000 nM; in data set [12] it was above 100000 nM. The figures for the CLH in [4] and in data set [11] were 1.62 mL/min/g and 0.96 mL/min/g, respectively.
